{"source": "ChEMBL document CHEMBL4138133", "about": "“2,3-Dihydro-3β-methoxy Withaferin-A Protects Normal Cells against Stress: Molecular Evidence of Its Potent Cytoprotective Activity” (J Nat Prod, 2017)", "key": {"[1]": {"tested_on": "TIG-3", "assay": "Cytoprotective activity against doxorubicin-induced stress in human TIG3 cells assessed as increase in cell survival pretreated with doxorubicin for 24 hrs followed by compound addition measured after 2 days by crystal violet staining based assay", "type": "functional"}, "[2]": {"molecular_target": "Mitogen-activated protein kinase 3 (Homo sapiens) (UniProt P27361)", "sequence (P27361 whole entry)": "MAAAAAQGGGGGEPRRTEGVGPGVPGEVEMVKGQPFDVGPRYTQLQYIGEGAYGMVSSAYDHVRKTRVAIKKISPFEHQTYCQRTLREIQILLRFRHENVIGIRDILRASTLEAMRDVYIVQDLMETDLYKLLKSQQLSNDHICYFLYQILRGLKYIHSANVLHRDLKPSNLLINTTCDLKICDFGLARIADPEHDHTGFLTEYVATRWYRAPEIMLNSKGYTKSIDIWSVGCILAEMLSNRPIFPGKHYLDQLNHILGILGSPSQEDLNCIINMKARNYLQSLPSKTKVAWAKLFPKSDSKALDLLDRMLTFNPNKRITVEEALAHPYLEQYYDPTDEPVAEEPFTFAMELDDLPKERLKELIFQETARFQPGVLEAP", "assay": "Induction of ERK1 phosphorylation at Thr202 residues in H2O2 treated human TIG3 cells at 0.6 uM pretreated with H2O2 for 2 hrs followed by compound addition by immunoblot analysis", "method_in_brief": "(§1)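 TIG-3 cells stressed with H2O2 (500 μM, 2 h), then recovered in medium containing 0.3 or 0.6 μM compound. Lysed in NP40 buffer; 10−20 μg protein immunoblotted for pAkt Ser473, p-p38 Thr180/Tyr182, p-p44/42 Thr202/Tyr204, β-catenin, survivin, Bcl-2 or full-length PARP-1. Triplicate experiments.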"}, "[3]": {"tested_on": "TIG-3", "assay": "Induction of oxidative stress in human TIG3 cells assessed as increase in GADD45alpha mRNA levels by RT-PCR analysis", "type": "cell-based", "method_in_brief": "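Total RNA from treated TIG-3 cells; cDNA from 2 μg RNA; PCR 95 °C 10 min, 30 cycles (95 °C 45 s, 58 °C 1 min, 72 °C 45 s), 72 °C 10 min; products on 0.8% agarose, band densitometry; three independent experiments.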"}, "[4]": {"tested_on": "TIG-3", "assay": "Cytotoxicity against human TIG3 cells assessed as reduction in cell viability at 1 to 10 uM after 72 hrs", "type": "cell-based", "settings": "tig-3, 72 h", "method_in_brief": "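Normal fibroblasts in DMEM/10% FBS at 37 °C given 0.15 to 50 μM compound for 48 or 72 h; viability determined; triplicate, mean ± SEM.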"}, "[5]": {"molecular_target": "MAP kinase p38 (Homo sapiens) (UniProt O15264+Q15759+Q16539+P53778)", "assay": "Induction of p38 MAPK phosphorylation at Thr180/Tyr182 residues in H2O2 treated human TIG3 cells at 0.6 uM pretreated with H2O2 for 2 hrs followed by compound addition by immunoblot analysis", "method_in_brief": "as §1"}, "[6]": {"molecular_target": "Mitogen-activated protein kinase 1 (Homo sapiens) (UniProt P28482)", "sequence (P28482 whole entry)": "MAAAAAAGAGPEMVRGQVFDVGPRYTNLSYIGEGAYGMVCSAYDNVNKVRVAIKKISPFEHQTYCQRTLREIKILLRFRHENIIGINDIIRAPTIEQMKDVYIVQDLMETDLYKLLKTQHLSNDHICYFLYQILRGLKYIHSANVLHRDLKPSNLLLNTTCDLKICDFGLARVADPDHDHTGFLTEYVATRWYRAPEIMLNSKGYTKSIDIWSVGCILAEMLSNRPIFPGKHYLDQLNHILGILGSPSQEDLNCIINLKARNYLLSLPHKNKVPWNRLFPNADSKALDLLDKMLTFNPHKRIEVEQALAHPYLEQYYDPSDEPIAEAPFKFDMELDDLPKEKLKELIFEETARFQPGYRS", "assay": "Induction of ERK2 phosphorylation at Tyr204 residues in H2O2 treated human TIG3 cells at 0.6 uM pretreated with H2O2 for 2 hrs followed by compound addition by immunoblot analysis", "method_in_brief": "as §1"}, "[7]": {"tested_on": "TIG-3", "assay": "Cytoprotective activity against human TIG3 cells assessed as increase in cell viability at 1.5 to 3 uM pretreated with Wi-A at 0.3 uM for 24 hrs followed by compound addition measured after 48 hrs", "type": "functional, cell-based", "method_in_brief": "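TIG-3 cells pretreated with 0.3 μM Wi-A for 24 h, then incubated with 1.5 or 3 μM compound for 48 h before viability was read. Triplicate, mean ± SEM.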"}, "[8]": {"molecular_target": "RAC-alpha serine/threonine-protein kinase (Homo sapiens) (UniProt P31749)", "sequence (P31749 whole entry)": "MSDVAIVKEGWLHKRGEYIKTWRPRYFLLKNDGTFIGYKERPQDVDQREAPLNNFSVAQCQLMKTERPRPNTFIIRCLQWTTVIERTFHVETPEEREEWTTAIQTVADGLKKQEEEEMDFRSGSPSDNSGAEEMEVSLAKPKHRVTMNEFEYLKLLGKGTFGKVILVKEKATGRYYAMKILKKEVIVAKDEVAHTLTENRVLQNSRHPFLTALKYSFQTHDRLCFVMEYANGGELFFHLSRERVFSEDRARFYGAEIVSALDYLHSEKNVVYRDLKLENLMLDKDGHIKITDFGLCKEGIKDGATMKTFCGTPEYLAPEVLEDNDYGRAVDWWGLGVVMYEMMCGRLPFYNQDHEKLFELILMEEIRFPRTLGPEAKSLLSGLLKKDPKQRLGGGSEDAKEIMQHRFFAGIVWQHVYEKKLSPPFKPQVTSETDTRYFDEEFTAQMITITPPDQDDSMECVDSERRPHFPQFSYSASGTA", "assay": "Induction of AKT-mediated beta-catenin expression level in H2O2 treated human TIG3 cells at 0.6 uM pretreated with H2O2 for 2 hrs followed by compound addition by immunoblot analysis", "method_in_brief": "as §1"}, "[9]": {"tested_on": "TIG-3", "assay": "Cytoprotective activity against UV irradiation-induced stress in human TIG3 cells assessed as decrease in CARF level irradiated with 50 mJ/cm2 of UV radiations followed by compound addition by immuno fluorescence staining based assay", "type": "functional, cell-based"}, "[10]": {"tested_on": "TIG-3", "assay": "Cytoprotective activity against UV irradiation-induced stress in human TIG3 cells assessed as decrease in p53 level irradiated with 50 mJ/cm2 of UV radiations followed by compound addition by immuno fluorescence staining based assay", "type": "functional, cell-based"}, "[11]": {"tested_on": "TIG-3", "assay": "Cytoprotective activity against H2O2-induced oxidative stress in human TIG3 cells assessed as decrease in protein disulfide isomerase expression level at 0.6 uM pretreated with H2O2 for 2 hrs followed by compound addition by immuno fluorescence staining based analysis", "type": "functional, cell-based", "method_in_brief": "(§2)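 TIG-3 fibroblasts (DMEM, 10% FBS, 37 °C) stressed with H2O2 (500 μM, 2 h) or UV (50 mJ/cm2), then recovered in compound-supplemented medium. Cells fixed in chilled absolute methanol and immunostained for the marker. Images taken by fluorescence microscopy and staining intensity quantified. Triplicate experiments.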"}, "[12]": {"molecular_target": "Kelch-like ECH-associated protein 1 (Homo sapiens, UniProt Q14145)", "sequence (Q14145 whole entry)": "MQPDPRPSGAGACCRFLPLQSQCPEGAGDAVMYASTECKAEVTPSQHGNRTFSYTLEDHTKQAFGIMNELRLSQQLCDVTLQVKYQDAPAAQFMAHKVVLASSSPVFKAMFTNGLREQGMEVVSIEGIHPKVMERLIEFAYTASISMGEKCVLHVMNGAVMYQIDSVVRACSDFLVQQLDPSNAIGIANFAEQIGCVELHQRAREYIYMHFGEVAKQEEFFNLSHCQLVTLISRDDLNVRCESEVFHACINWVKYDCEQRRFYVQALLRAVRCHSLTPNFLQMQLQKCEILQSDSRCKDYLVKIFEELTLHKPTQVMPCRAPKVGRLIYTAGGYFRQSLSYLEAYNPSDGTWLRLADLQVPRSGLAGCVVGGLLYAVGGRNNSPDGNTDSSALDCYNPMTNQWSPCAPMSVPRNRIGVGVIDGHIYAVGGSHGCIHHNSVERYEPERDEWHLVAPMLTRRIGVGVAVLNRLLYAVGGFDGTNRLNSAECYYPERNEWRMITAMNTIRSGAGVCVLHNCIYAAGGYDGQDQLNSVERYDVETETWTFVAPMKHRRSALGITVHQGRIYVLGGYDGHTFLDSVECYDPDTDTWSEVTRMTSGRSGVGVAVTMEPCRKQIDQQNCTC", "assay": "Activation of keap1 in human TIG3 cells assessed as Nrf2 nuclear accumulation at 0.6 uM by immuno staining analysis", "type": "cell-based", "method_in_brief": "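Methanol-fixed (chilled absolute methanol) TIG-3 fibroblasts treated with Wi-A or 3βmWi-A; immunofluorescence staining with antibodies, imaged by epifluorescence microscopy; signal quantitated from three independent experiments.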"}, "[13]": {"tested_on": "TIG-3", "assay": "Cytoprotective activity against H2O2-induced oxidative stress in human TIG3 cells assessed as increase in full length PARP level at 0.6 uM pretreated with H2O2 for 2 hrs followed by compound addition by immunoblot analysis", "type": "functional, cell-based", "method_in_brief": "as §1"}, "[14]": {"molecular_target": "Mitogen-activated protein kinase 1 (Homo sapiens) (UniProt P28482)", "assay": "Induction of ERK2 phosphorylation at Tyr204 residues in H2O2 treated human TIG3 cells pretreated with H2O2 for 2 hrs followed by compound addition by immuno fluorescence staining based analysis", "method_in_brief": "as §2"}, "[15]": {"tested_on": "TIG-3", "assay": "Cytotoxicity against human TIG3 cells assessed as cell death at 0.6 uM", "type": "cell-based", "settings": "tig-3, 0.6 µM", "method_in_brief": "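Phase-contrast microscopy of morphology of control and treated normal human TIG-3 fibroblasts.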"}, "[16]": {"tested_on": "TIG-3", "assay": "Cytotoxicity against human TIG3 cells assessed as decrease in ROS generation at 1.5 to 3 uM after 48 hrs", "type": "cell-based", "settings": "tig-3, 48 h"}, "[17]": {"molecular_target": "Mitogen-activated protein kinase 3 (Homo sapiens) (UniProt P27361)", "assay": "Induction of ERK1 phosphorylation at Thr202 residues in UV-irradiated human TIG3 cells using 50 mJ/cm2 of UV radiations followed by compound addition by immuno fluorescence staining based analysis", "method_in_brief": "as §2"}, "[18]": {"tested_on": "TIG-3", "assay": "Cytoprotective activity against UV irradiation-induced stress in human TIG3 cells assessed as increase in cell survival irradiated with 50 mJ/cm2 of UV radiations followed by compound addition measured after 2 days by crystal violet staining based assay", "type": "functional"}, "[19]": {"molecular_target": "Mitogen-activated protein kinase 3 (Homo sapiens) (UniProt P27361)", "assay": "Induction of ERK1 phosphorylation at Thr202 residues in H2O2 treated human TIG3 cells pretreated with H2O2 for 2 hrs followed by compound addition by immuno fluorescence staining based analysis", "method_in_brief": "as §2"}}, "note": "Active and inactive are the calls of the source. The calls are words filed in the database; no cut-off is given here."}
{"smiles": "CO[C@H]1CC(=O)[C@]2(C)[C@H]3CC[C@]4(C)[C@@H]([C@H](C)[C@H]5CC(C)=C(CO)C(=O)O5)CC[C@H]4[C@@H]3C[C@H]3O[C@]32[C@H]1O", "values": [{"measurement": "Activity", "setting": "[1]", "result": "Dose-dependent effect"}, {"measurement": "Activity", "setting": "[2]", "result": "Active"}, {"measurement": "Activity", "setting": "[3]", "result": "Non-Toxic"}, {"measurement": "Activity", "setting": "[4]", "result": "Non-Toxic"}, {"measurement": "Activity", "setting": "[5]", "result": "Active"}, {"measurement": "Activity", "setting": "[6]", "result": "Active"}, {"measurement": "Activity", "setting": "[7]", "result": "Active"}, {"measurement": "Activity", "setting": "[8]", "result": "Active"}, {"measurement": "Activity", "setting": "[9]", "result": "Active"}, {"measurement": "Activity", "setting": "[10]", "result": "Active"}, {"measurement": "Activity", "setting": "[11]", "result": "Active"}, {"measurement": "Activity", "setting": "[12]", "result": "Not Active"}, {"measurement": "Activity", "setting": "[13]", "result": "Active"}, {"measurement": "Activity", "setting": "[14]", "result": "Active"}, {"measurement": "Activity", "setting": "[15]", "result": "Non-Toxic"}, {"measurement": "Activity", "setting": "[16]", "result": "Non-Toxic"}, {"measurement": "Activity", "setting": "[17]", "result": "Active"}, {"measurement": "Activity", "setting": "[18]", "result": "Dose-dependent effect"}, {"measurement": "Activity", "setting": "[19]", "result": "Active"}]}
